The values below come from ChEMBL document CHEMBL2069303, “Stellettin A induces endoplasmic reticulum stress in murine B16 melanoma cells” (J Nat Prod, 2012).

SMILES strings stand for the structures. In brackets after ≈: the same amount, converted by molar mass. Activity calls are given as the source filed them. The calls are words filed in the database; no cut-off is given here.

A short description of test [1]: Selectivity ratio of IC50 for mouse Melan-a cells to IC50 for mouse TM3 cells. The class given is functional.
In test [2] the test system is HaCaT. Nature of the test: Selectivity ratio of IC50 for human HaCaT cells to IC50 for mouse B16F10 cells. The class given is functional.
In test [3] the test system is B16-F10. Description: Induction of endoplasmic reticulum stress in C57BL/6J mouse B16F10 cells assessed as upregulation of GRP78 level at 0.625 ug/mL after 12 hrs by immunoblot analysis. The format is functional, cell-based. The essentials: (§1)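 Treated B16F10 cells were PBS-washed and lysed in 50 mM Tris-Cl, 150 mM NaCl, 0.2% Triton X-100, aprotinin and PMSF, then spun at 4 °C. Protein was equalised by BCA. Lysates were run on 10% SDS-PAGE, transferred to PVDF, blocked with 2% gelatin and probed with specific primary antibodies (TRP-1 blots: 0–0.625 μg/mL for 24 h).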
On the technique in general: A western blot detects proteins with antibodies after separation by electrophoresis.

Test [4] concerns B16-F10. Nature of the test: Cytotoxicity against C57BL/6J mouse B16F10 cells assessed as cell viability after 24 hrs by SRB assay relative to control. The format is functional. The essentials:
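B16F10 cells (20 000/0.1 mL) were given serial concentrations (0.08–5 μg/mL) for 24 h. SRB read-out: TCA fixation, 0.4% SRB staining, acetic acid rinses, solubilisation in 10 mM Tris (pH 10.5), absorbance at 570 nm. Viability expressed relative to untreated control; triplicates in at least three experiments.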

The test system of test [5] is B16-F10. Description: Induction of apoptosis in C57BL/6J mouse B16F10 cells assessed as Bcl2 activation at 0.6 ug/mL up to 48 hrs by immunoblot analysis. The class given is functional, cell-based.
Test [6] deals with B16-F10. Nature of the test: Induction of endoplasmic reticulum stress in C57BL/6J mouse B16F10 cells assessed as upregulation of HSC70 level at 0.625 ug/mL after 24 hrs by immunoblot analysis. The class given is functional, cell-based. The gist of the method: as §1
Test [7] deals with B16-F10. Description: Induction of endoplasmic reticulum stress in C57BL/6J mouse B16F10 cells assessed as upregulation of GRP78 level after 24 hrs by immunofluorescence staining method. The format is functional, cell-based. The essentials: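 B16F10 cells (20 000/mL) on gelatinized coverslips were treated with 0, 0.31, 0.625, 1.25 or 2.5 μg/mL for 24 h. Fixed in 4% paraformaldehyde and immunostained for GRP78, with Alexa-594-conjugated secondary IgG. DAPI counterstain; confocal imaging.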

The subject of test [8] is B16-F10. Nature of the test: Selectivity ratio of IC50 for mouse Melan-a cells to IC50 for mouse B16F10 cells. The class given is functional.
For test [9], the system named is HT-29. Nature of the test: Selectivity ratio of IC50 for human HT-29 cells to IC50 for mouse B16F10 cells. The format is functional.
For test [10], the system named is B16-F10. Nature of the test: Induction of endoplasmic reticulum stress in C57BL/6J mouse B16F10 cells assessed as upregulation of HSC70 level at 0.625 ug/mL after 12 hrs by immunoblot analysis. The format is functional, cell-based. The essentials:
as §1

Test [11] deals with B16-F10. Description: Induction of endoplasmic reticulum stress in C57BL/6J mouse B16F10 cells assessed as deglycosylated TRP1 level at 0.6 ug/mL after 24 hrs by immunoblot analysis. The class given is functional, cell-based. The essentials: as §1
Test [12] concerns B16-F10. Nature of the test: Induction of endoplasmic reticulum stress in C57BL/6J mouse B16F10 cells assessed as abnormally glycosylated TRP1 level at 0.6 ug/mL incubated for 12 hrs measured 1 hr post peptide N-glycosidase F-treatment by immunoblot analysis. The format is functional, cell-based. The essentials:
(§2)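 Lysates of treated B16F10 cells were prepared in RIPA buffer. Protein (10 μg) was digested with 100 units endoglycosidase H or peptide N-glycosidase F at 37 °C for 1 h, then immunoblotted for TRP-1 to separate EndoH-sensitive and EndoH-resistant glycoforms.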

The subject of test [13] is B16-F10. Description: Induction of endoplasmic reticulum stress in C57BL/6J mouse B16F10 cells assessed as immature TRP1 level at 0.6 ug/mL after 24 hrs by immunoblot analysis. The format is functional, cell-based. The gist of the method: as §1
Test [14] concerns B16-F10. Description: Induction of endoplasmic reticulum stress in C57BL/6J mouse B16F10 cells assessed as immature TRP1 level at 0.6 ug/mL incubated for 12 to 24 hrs measured 1 hr post endoglycosidase H-treatment by immunoblot analysis. The format is functional, cell-based. The gist of the method:
as §2

Test [15] has as its system B16-F10. Description: Induction of autophagy in C57BL/6J mouse B16F10 cells assessed as LC3-TYR colocalization at 0.625 to 2.5 ug/mL after 24 hrs by fluorescence microscopy. The class given is functional, cell-based. The essentials: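 B16F10 cells on sterile coverslips were exposed to 0, 0.625, 1.25 or 2.5 μg/mL for 24 h, PBS-washed and paraformaldehyde-fixed. They were co-stained with anti-tyrosinase and anti-LC3, then AlexaFluor-488/594 secondary IgG. DAPI counterstain. Confocal microscopy used to score yellow overlap.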

Test [16] deals with B16-F10. Description: Decrease in TRP1 level in C57BL/6J mouse B16F10 cells assessed as depigmentation after 48 hrs. The format is functional, cell-based.
In test [17] the test system is HT-29. Description: Selectivity ratio of IC50 for human HT-29 cells to IC50 for mouse TM3 cells. The format is functional.
The test system of test [18] is B16-F10. Description: Cytotoxicity against C57BL/6J mouse B16F10 cells after 24 hrs by SRB assay. The format is functional, cell-based. The conditions noted are these: B16-F10, 24 h. The gist of the method:
(§3)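 B16F10 and TM3 cells in 96-well plates were exposed to serial dilutions (0.08–5 μg/mL) for 24 or 48 h. Proteins were fixed with 50% TCA, stained with 0.4% SRB in 1% acetic acid, rinsed with 1% acetic acid, and the dye was dissolved in 10 mM Tris base (pH 10.5). Absorbance was read at 570 nm. Triplicates in at least three separate experiments; IC50 from concentration–response.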
For orientation: The SRB assay estimates cell density from bound dye.

The subject of test [19] is B16-F10. Description: Cytotoxicity against C57BL/6J mouse B16F10 cells after 48 hrs by SRB assay. The format is functional, cell-based. The conditions noted are these: B16-F10, 48 h. The essentials: as §3
Test [20] has as its system B16-F10. Description: Induction of endoplasmic reticulum stress in C57BL/6J mouse B16F10 cells assessed as upregulation of GRP78 level at 0.625 ug/mL after 24 hrs by immunoblot analysis. The format is functional, cell-based. The gist of the method:
as §1

Test [21] in a line: Cytotoxicity against mouse TM3 cells after 48 hrs by SRB assay. The format is functional, cell-based. As to conditions: TM3, 48 h. The gist of the method:
as §3

Test [22] has as its system HaCaT. Description: Selectivity ratio of IC50 for human HaCaT cells to IC50 for mouse TM3 cells. The format is functional.
Test [23] concerns B16-F10. Description: Induction of autophagy in C57BL/6J mouse B16F10 cells assessed as LC32 accumulation at 0.6 ug/mL by immunoblot analysis. The format is functional, cell-based. The essentials: as §1

`C\C(=C/C=C/C(C)=C1/C(=O)C[C@H]2[C@@]3(C)CCC(=O)C(C)(C)[C@@H]3CC[C@]12C)c1ccc(C)c(=O)o1` [STELLETIN A]: the “Ratio IC50” value in [1], in test [2], in test [8], in [9], in [17] and in [22] was 10 in each case. Moreover, the result in [3], in [10], in test [11], in test [12], in test [13] and in test [14] was Active. For the same compound, the outcome in test [15], in test [16] and in [23] was Active. Also, the Activity in [4] is 70%; in test [7] it was “Dose-dependent effect”. Also, the result in test [5], in [6] and in test [20] was inactive. Moreover, the IC50 (commonly the concentration at which inhibition is half-maximal) is 2 µg/mL (≈ 4.32 µM) in test [18], 0.15 µg/mL (≈ 0.324 µM) in [19] and 0.8 µg/mL (≈ 1.73 µM) in test [21].
